Measured values from different studies.
Each line is one published result; the experiments were not run side by side.

With CC(C)/N=C(\N)c1ccc(NC(=O)c2ccc(C(=O)Nc3ccc(/C(N)=N/C(C)C)cc3)cc2)cc1 the IC50 was 38.8 µM (K562; cell growth or viability).
COc1ccccc1CN[C@H]1C2CCN(CC2)[C@H]1C(c1ccccc1)c1ccccc1 has a CC50 of over 25 µM (human PBMC; cell growth or viability, MTS).
With C=C(C)C(O)Cc1c(O)c(CC=C(C)C)c2occ(-c3ccc(O)cc3)c(=O)c2c1O (centres unmarked) the viability was 71.7% (K562; cell growth or viability, MTT; 100 µg/mL).
For O=C(O)c1cccc2ccccc12, the IC50 was over 744 µM (K562; cell growth or viability).
Clc1ccc(COc2cncc(-c3cnn(C4CCNCC4)c3)c2)c(Cl)c1 has a Papp of 10.9 ×10⁻⁶ cm/s (MDCK; Caco-2).
With CC(C)=CCc1c(O)c(CC=C(C)C)c2occ(-c3ccc(O)cc3)c(=O)c2c1O the viability was 94% (K562; cell growth or viability, MTT; 100 µg/mL).
For N[C@@H](CC(=O)N1CCN(C(c2ccc(F)cc2)c2ccc(F)cc2)CC1)C(=O)N1Cc2ccccc2C1, the viability was 7% (K562; cell growth or viability, ATP luminescence; 60 µM).
C#C[C@]1(COP(=O)(O)OP(=O)(O)OP(=O)(O)O)O[C@@H](n2cnc3c(N)nc(F)nc32)C[C@@H]1O has a half-life of 126 h (human PBMC; plasma; oral, 5 mg, single dose).
The CC50 of Cc1cn([C@H]2C[C@H](N=[N+]=[N-])[C@@H](CO)O2)c(=O)[nH]c1=O is reported as over 100 µM (human PBMC; cell growth or viability).
CC[C@@H](C)[C@H](N)C(=O)N1Cc2ccccc2C1 gave a viability of 92% (K562; cell growth or viability, ATP luminescence; 60 µM).
The IC50 of Cc1ccc2cccc(C(=O)O)c2c1 is reported as over 688 µM (K562; cell growth or viability).
